Laboratory results taken from ChEMBL document CHEMBL2086314, “Synthesis and anticonvulsant activity of new N-Mannich bases derived from 3-(2-fluorophenyl)- and 3-(2-bromophenyl)-pyrrolidine-2,5-diones. Part II” (Bioorg Med Chem, 2012).
Calls of active or inactive are those of the source. The calls are words filed in the database; no cut-off is given here.

Key:
[1] = tested on: Mus musculus; assay: Anticonvulsant activity in CF-1 albino mouse assessed as protection from maximal electric shock-induced seizures at 300 mg/kg, ip measured after 4 hrs; assay type: functional, organism-based; set-up: dose 300 mg/kg
In short: (§1)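 Male CF-1 mice dosed ip at 30, 100 or 300 mg/kg, suspension in 0.5% methylcellulose/water. MES: corneal electrodes primed with electrolyte containing anaesthetic, 50 mA, 60 Hz, 0.2 s. Examined 0.5 and 4 h after dosing. Value is the minimum dose protecting half or more of the animals.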

[2] = tested on: Mus musculus; assay: Neurotoxicity in CF-1 albino mouse assessed as motor impairment at 300 mg/kg, ip measured after 0.5 hrs by rotarod test; assay type: toxicity, organism-based; set-up: dose 300 mg/kg, route intraperitoneal; conditions: in vivo
In short: (§2)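 Rotarod neurotoxicity in male CF-1 mice given ip doses of 30, 100 or 300 mg/kg (0.5% methylcellulose suspension), examined 0.5 and 4 h after dosing. Impairment means failing to hold balance on the rod for 1 min. Value is the minimum dose causing toxicity in half or more of the animals; response comments are recorded.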

[3] = tested on: Mus musculus; assay: Neurotoxicity in CF-1 albino mouse assessed as motor impairment at 300 mg/kg, ip measured after 4 hrs by rotarod test; assay type: toxicity, organism-based; set-up: dose 300 mg/kg, route intraperitoneal; conditions: in vivo; in short: as §2
[4] = tested on: Mus musculus; assay: Anticonvulsant activity in CF-1 albino mouse assessed as protection from maximal electric shock-induced seizures at 300 mg/kg, ip measured after 0.5 hrs; assay type: functional, organism-based; set-up: dose 300 mg/kg; in short: as §1
[5] = tested on: Mus musculus; assay: Anticonvulsant activity in CF-1 albino mouse assessed as protection against 6 Hz psychomotor seizure at 100 mg/kg, ip measured after 2 hrs; assay type: functional; conditions: route intraperitoneal
In short: (§3)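 6-Hz psychomotor seizure in male CF-1 mice, compound suspended in 0.5% methylcellulose/water, given ip (100 or 75 mg/kg). Corneal stimulation with 0.2 ms monopolar rectangular pulses at 6 Hz for 3 s, 32 mA, constant-current device. Protected if normal exploratory behaviour resumes within 10 s. Tested 0.25–4 h after dosing; value is mice protected out of four.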

[6] = tested on: Mus musculus; assay: Anticonvulsant activity in ip dosed CF-1 albino mouse assessed as protection against subcutaneous pentylenetetrazol-induced seizures measured after 0.5 hrs; assay type: functional; conditions: read-out: MED
In short: (§4)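 scPTZ test in male CF-1 mice. Compound suspended in 0.5% methylcellulose/water, ip at 30, 100 or 300 mg/kg. Pentylenetetrazole 85 mg/kg (CD97, clonic seizures lasting at least 5 s) given subcutaneously at the test time, read at 0.5 and 4 h. Value is the minimum dose protecting half or more of the animals.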

[7] = tested on: Mus musculus; assay: Anticonvulsant activity in CF-1 albino mouse assessed as protection against 6 Hz psychomotor seizure at 100 mg/kg, ip measured after 1 hr; assay type: functional; conditions: route intraperitoneal; in short: as §3
[8] = tested on: Mus musculus; assay: Neurotoxicity in CF-1 albino mouse assessed as myoclonic jerks at 300 mg/kg, ip measured after 0.5 hrs by rotarod test; assay type: toxicity, organism-based; set-up: dose 300 mg/kg, route intraperitoneal; conditions: in vivo
[9] = tested on: Rattus norvegicus; assay: Anticonvulsant activity in Sprague-Dawley rat assessed as protection from maximum electric shock-induced seizures at 30 mg/kg, po measured after 0.25 hrs; assay type: functional
In short: (§5)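 Male Sprague–Dawley rats, four per group, given 30 mg/kg orally as a suspension in 0.5% methylcellulose/water. MES stimulus 150 mA, 60 Hz, 0.2 s via corneal electrodes. Tested at 0.25, 0.5, 1, 2 and 4 h; value is rats protected out of four.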

[10] = tested on: Mus musculus; assay: Anticonvulsant activity in CF-1 albino mouse assessed as protection against 6 Hz psychomotor seizure at 100 mg/kg, ip measured after 0.5 hrs; assay type: functional; conditions: route intraperitoneal; in short: as §3
[11] = tested on: Rattus norvegicus; assay: Anticonvulsant activity in Sprague-Dawley rat assessed as protection from maximum electric shock-induced seizures at 30 mg/kg, po measured after 0.5 hrs; assay type: functional; in short: as §5
[12] = tested on: Rattus norvegicus; assay: Neurotoxicity in Sprague-Dawley rat assessed as motor impairment at 30 mg/kg, po by rotarod test; assay type: toxicity, organism-based; set-up: dose 30 mg/kg, route oral; conditions: in vivo
In short: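 Male Sprague–Dawley rats, four animals, oral 30 mg/kg in 0.5% methylcellulose/water. Motor impairment on the rotarod (failure to keep balance for 1 min) assessed alongside MES at five times from 0.25 to 4 h.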

[13] = tested on: Rattus norvegicus; assay: Anticonvulsant activity in Sprague-Dawley rat assessed as protection from maximum electric shock-induced seizures at 30 mg/kg, po measured after 1 hr; assay type: functional; in short: as §5
[14] = Neurotoxicity in po dosed Sprague-Dawley rat assessed as motor impairment measured at time of peak effect by rotarod test; assay type: toxicity, organism-based; conditions: in vivo
In short: (§6)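 Male Sprague–Dawley rats dosed orally (0.5% methylcellulose suspension). MES 150 mA, 60 Hz, 0.2 s; rotarod impairment is failure to keep balance for 1 min. Groups of eight, at the previously estimated time of peak effect, with doses varied until at least three points fell in the 10–90% range. ED50/TD50 with 95% confidence intervals from regression; PI = TD50/ED50.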

[15] = tested on: Rattus norvegicus; assay: Anticonvulsant activity in po dosed Sprague-Dawley rat assessed as protection from maximum electric shock-induced seizures; assay type: functional; in short: as §6
[16] = tested on: Mus musculus; assay: Anticonvulsant activity in ip dosed CF-1 albino mouse assessed as protection from maximal electric shock-induced seizures measured after 4 hrs; assay type: functional; conditions: read-out: MED; in short: as §1
[17] = tested on: Rattus norvegicus; assay: Anticonvulsant activity in Sprague-Dawley rat assessed as protection from maximum electric shock-induced seizures at 30 mg/kg, po measured after 2 hrs; assay type: functional; in short: as §5
[18] = tested on: Mus musculus; assay: Anticonvulsant activity in CF-1 albino mouse assessed as protection against 6 Hz psychomotor seizure at 100 mg/kg, ip measured after 4 hrs; assay type: functional; conditions: route intraperitoneal; in short: as §3
[19] = tested on: Rattus norvegicus; assay: Anticonvulsant activity in po dosed maximum electric shock-induced Sprague-Dawley rat assessed as time of peak effect; assay type: functional; in short: as §6
[20] = tested on: Mus musculus; assay: Anticonvulsant activity in CF-1 albino mouse assessed as protection against 6 Hz psychomotor seizure at 100 mg/kg, ip measured after 0.25 hrs; assay type: functional; conditions: route intraperitoneal; in short: as §3
[21] = tested on: Mus musculus; assay: Anticonvulsant activity in CF-1 albino mouse assessed as protection against subcutaneous pentylenetetrazol-induced seizures at 300 mg/kg, ip measured after 4 hrs; assay type: functional, organism-based; set-up: dose 300 mg/kg; in short: as §4
[22] = tested on: Rattus norvegicus; assay: Anticonvulsant activity in Sprague-Dawley rat assessed as protection from maximum electric shock-induced seizures at 30 mg/kg, po measured after 4 hrs; assay type: functional; in short: as §5
[23] = tested on: Mus musculus; assay: Neurotoxicity in ip dosed CF-1 albino mouse assessed as motor impairment measured after 0.5 hrs by rotarod test; assay type: toxicity, organism-based; conditions: in vivo; in short: as §2
[24] = tested on: Mus musculus; assay: Anticonvulsant activity in CF-1 albino mouse assessed as protection against subcutaneous pentylenetetrazol-induced seizures at 300 mg/kg, ip measured after 0.5 hrs; assay type: functional, organism-based; set-up: dose 300 mg/kg; in short: as §4
[25] = tested on: Mus musculus; assay: Anticonvulsant activity in ip dosed CF-1 albino mouse assessed as protection against subcutaneous pentylenetetrazol-induced seizures measured after 4 hrs; assay type: functional; conditions: read-out: MED; in short: as §4

## O=C1CC(c2ccccc2F)C(=O)N1CN1CCN(c2ccccc2F)CC1 (racemic)
[1]
  Activity: inactive
[2]
  Activity: Non-toxic
[3]
  Activity: Non-toxic
[4]
  Activity: inactive

## Cl.Cl.O=C1CC(c2ccccc2F)C(=O)N1CN1CCN(CCO)CC1 (racemic)
[5]
  Activity: 0%
[6]
  minimal effective dose: 300 mg/kg
[7]
  Activity: 0%
[8]
  Activity: Toxic
[9]
  Activity: 25%
[10]
  Activity: 25%
[11]
  Activity: 25%
[12]
  Activity: Non-toxic
[13]
  Activity: 50%
[14]
  TD50: > 500 mg/kg
[15]
  ED50: > 500 mg/kg
[16]
  minimal effective dose: 100 mg/kg
[2]
  Activity: Non-toxic
[17]
  Activity: 25%
[18]
  Activity: 0%
[19]
  Time: 0.5 h
[20]
  Activity: 50%
[3]
  Activity: Non-toxic
[21]
  Activity: inactive
[22]
  Activity: 25%

## O=C1CC(c2ccccc2F)C(=O)N1CN1CCN(c2ncccn2)CC1 (racemic)
[6]
  minimal effective dose: 300 mg/kg
[8]
  Activity: Toxic
[23]
  MTC: 300 mg/kg
[16]
  minimal effective dose: 100 mg/kg
[3]
  Activity: Non-toxic
[4]
  Activity: inactive
[21]
  Activity: inactive

## O=C1CC(c2ccccc2Br)C(=O)N1CN1CCN(c2ccccc2F)CC1 (racemic)
[5]
  Activity: 25%
[7]
  Activity: 25%
[10]
  Activity: 25%
[1]
  Activity: inactive
[2]
  Activity: Non-toxic
[18]
  Activity: 25%
[20]
  Activity: 0%
[3]
  Activity: Non-toxic
[4]
  Activity: inactive

## O=C1CC(c2ccccc2Br)C(=O)N1CN1CCN(C2CCCCC2)CC1 (racemic)
[9]
  Activity: 50%
[11]
  Activity: 50%
[12]
  Activity: Non-toxic
[24]
  Activity: inactive
[13]
  Activity: 100%
[15]
  ED50: < 240 mg/kg
[16]
  minimal effective dose: 100 mg/kg
[2]
  Activity: Non-toxic
[17]
  Activity: 25%
[19]
  Time: 2 h
[3]
  Activity: Non-toxic
[4]
  Activity: inactive
[21]
  Activity: inactive
[22]
  Activity: 25%

## O=C1CC(c2ccccc2Br)C(=O)N1CN1CCN(c2ccc(Cl)cc2)CC1 (racemic)
[16]
  minimal effective dose: 300 mg/kg
[2]
  Activity: Non-toxic
[3]
  Activity: Non-toxic
[4]
  Activity: inactive

## O=C1CC(c2ccccc2Br)C(=O)N1CN1CCN(c2cccc(C(F)(F)F)c2)CC1 (racemic)
[16]
  minimal effective dose: 300 mg/kg
[2]
  Activity: Non-toxic
[4]
  Activity: inactive

## CCC1(C)CC(=O)NC1=O (stereo unspecified) [ETHOSUXIMIDE]
[6]
  minimal effective dose: 100 mg/kg
[25]
  minimal effective dose: 300 mg/kg
[1]
  Activity: inactive
[2]
  Activity: Non-toxic
[3]
  Activity: Non-toxic
[4]
  Activity: inactive

## O=C1CC(c2ccccc2Br)C(=O)N1CN1CCN(c2ccccc2Cl)CC1 (racemic)
[16]
  minimal effective dose: 300 mg/kg
[2]
  Activity: Non-toxic
[3]
  Activity: Non-toxic
[4]
  Activity: inactive
